This note sets out measurements from PMC4127500 (Scientific Reports, 2014).

Values after ≈ are worked out from the molar mass of the structure shown.

The test system of data set [1] is S. aureus 7314. The experiment in a line: Minimum inhibitory concentration. It is filed as cell-based. In a few lines:
(§1)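 Broth microdilution in Mueller Hinton Broth per CLSI. Inoculum was pre-incubated in TSB at 30°C to 0.5 McFarland. Amoxicillin, ampicillin, cefotaxime and gentamicin were tested over 0.5–1024 µg.mL−1, alone or with test compound at 128 µg.mL−1. Each set was repeated three times.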

Data set [2] deals with E. coli 2101123. In words: Minimum inhibitory concentration. It is filed as cell-based. In a few lines: as §1
For data set [3], the system named is E. coli 1812446 clinical strain. In words: Murine non-lethal Escherichia coli infection model. The data set is classed as in vivo, C57BL/6 mice. The conditions noted are these: E. coli infected mice. In a few lines: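 C57BL/6 mice (18–22 g, n = 6/group) got i.p. 200 μl holding 2.5 × 10^8 CFU of E. coli 1812446. One hour later they were treated i.p. with penicillin or ampicillin (100 or 200 mg.kg−1) or gentamicin (10 mg.kg−1), at 12, 24, 48 and 72 h over 7 days. On day 7, blood and peritoneal fluid were serially diluted and plated in triplicate on Mueller Hinton agar at 37°C overnight. Detection limit was 100 CFU.ml−1.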

In data set [4] the test system is P. aeruginosa 6817. The experiment in a line: Minimum inhibitory concentration. It is filed as cell-based. A digest of the protocol: as §1
The test system of data set [5] is S. aureus (ATCC33591). The experiment in a line: Murine non-lethal Staphylococcus aureus infection model. It is filed as in vivo, C57BL/6 mice. Conditions: S. aureus infected mice. A digest of the protocol:
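C57BL/6 mice (18–22 g, n = 6/group) got i.p. 100 µL of S. aureus ATCC33591 at 2 × 10^5 CFU.mL−1. After 1 h, penicillin or ampicillin (100 or 200 mg.kg−1) or cefotaxime (35 mg.kg−1) was given i.p. at 12, 24, 48 and 72 h over 7 days. Day-7 blood and peritoneal fluid were serially diluted, plated in triplicate on mannitol salt agar, and counted as CFU.mL−1.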

In data set [6] the test system is RAW 264.7 cells. In words: MTT cell viability assay. It is filed as cell-based, murine. The conditions noted are these: RAW 264.7 monocytes; 24 h. In a few lines: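 RAW 264.7 cells kept in DMEM with 4 mM L-glutamine, 10% FCS, 2 mM nonessential amino acids and penicillin/streptomycin at 37°C, 5% CO2. Cells were exposed 24 h to test compound or antibiotics, free or combined. Viability was read by MTT (reagent 5 mg.mL−1 in PBS) in three replicates, as % of PBS (pH 7.4) control; mastoparan-L (1–100 μg.mL−1) was the positive control.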

The test system of data set [7] is E. coli 6881. The experiment in a line: Minimum inhibitory concentration. The data set is classed as cell-based. In a few lines:
as §1

The test system of data set [8] is S. aureus ATCC33591. In words: Minimum inhibitory concentration. It is filed as cell-based. In a few lines:
as §1

Data set [9] has as its system E. coli 1812446. In words: Minimum inhibitory concentration. It is filed as cell-based. A digest of the protocol:
as §1

The subject of data set [10] is B. cereus 6591. The experiment in a line: Minimum inhibitory concentration. It is filed as cell-based. In a few lines:
as §1

Data set [11] has as its system E. coli (TEM-1). The experiment in a line: Minimum inhibitory concentration. The data set is classed as cell-based. A digest of the protocol:
as §1

[12] abbreviates: S. aureus 7314, in the presence of dBLIP1 (128 µg.mL^−1).
[13] abbreviates: S. aureus 7314, in the presence of dBLIP2 (128 µg.mL^−1).
The mark [14] stands for this setting: E. coli 2101123, in the presence of dBLIP1 (128 µg.mL^−1).
Where [15] appears, read: E. coli 2101123, in the presence of dBLIP2 (128 µg.mL^−1).
Setting [16] is: P. aeruginosa 6817, in the presence of dBLIP1 (128 µg.mL^−1).
[17] abbreviates: P. aeruginosa 6817, in the presence of dBLIP2 (128 µg.mL^−1).
Where [18] appears, read: E. coli 6881, in the presence of dBLIP1 (128 µg.mL^−1).
Setting [19] is: E. coli 6881, in the presence of dBLIP2 (128 µg.mL^−1).
The mark [20] stands for this setting: S. aureus ATCC33591, in the presence of dBLIP1 (128 µg.mL^−1).
Where [21] appears, read: S. aureus ATCC33591, in the presence of dBLIP2 (128 µg.mL^−1).
[22] abbreviates: Staphylococcus aureus, ATCC33591.
Where [23] appears, read: E. coli 1812446, in the presence of dBLIP1 (128 µg.mL^−1).
Where [24] appears, read: E. coli 1812446, in the presence of dBLIP2 (128 µg.mL^−1).
Setting [25] is: B. cereus 6591, in the presence of dBLIP1 (128 µg.mL^−1).
Where [26] appears, read: B. cereus 6591, in the presence of dBLIP2 (128 µg.mL^−1).
[27] abbreviates: E. coli (TEM-1), in the presence of dBLIP1 (128 µg.mL^−1).
Where [28] appears, read: E. coli (TEM-1), in the presence of dBLIP2 (128 µg.mL^−1).

The term MIC denotes the lowest concentration that inhibits growth of the organism. Take `CC1(C)S[C@@H]2[C@H](NC(=O)[C@H](N)c3ccccc3)C(=O)N2[C@H]1C(=O)O` [AMP, Ampicillin]: the MIC in data set [1] (setting [12]) is 32 µg/mL; in data set [1] (setting [13]), 32 µg/mL; in data set [1] (Staphylococcus aureus, 7314), 512 µg/mL (≈ 1470 µM); in data set [2] (setting [14]), 256 µg/mL; in [2] (setting [15]), 256 µg/mL; in data set [2] (Escherichia coli, 2101123), > 512 µg/mL. The MIC in data set [4] (setting [16]) came out at 32 µg/mL; in data set [4] (setting [17]) it was 32 µg/mL; in data set [4] (Pseudomonas aeruginosa, 6817) it was 512 µg/mL (≈ 1470 µM); in [7] (setting [18]) it was 32 µg/mL; in [7] (setting [19]) it was 32 µg/mL; in data set [7] (Escherichia coli, 6881), 128 µg/mL (≈ 366 µM). In addition, the MIC in data set [8] (setting [20]) is 128 µg/mL; in data set [8] (setting [21]), 128 µg/mL; in data set [8] (setting [22]), 512 µg/mL (≈ 1470 µM); in data set [9] (setting [23]), 512 µg/mL; in data set [9] (setting [24]), 512 µg/mL; in [9] (Escherichia coli, 1812446), > 512 µg/mL. The MIC in data set [10] (setting [25]) was determined as 16 µg/mL; in data set [10] (setting [26]), 8 µg/mL; in data set [10] (Bacillus cereus, 6591), 256 µg/mL (≈ 733 µM); in data set [11] (Escherichia coli), 1020 µg/mL (≈ 2930 µM). Besides, the “CFU, antibiotic alone” value in data set [3] (100 mg.kg^−1 i.p.) is “did not cause any bactericidal effect”; in [3] (200 mg.kg^−1 i.p.) it was “a lower reduction in CFU”; in data set [5] (200 mg.kg^−1 i.p.) it was “CFUs were slightly reduced”. The “cytotoxic activity against RAW 264.7 (MTT cell viability)” value (from here on “cytotoxic activity”) in [6] worked out at 200 µg/mL.

As to `CC1(C)S[C@@H]2[C@H](NC(=O)[C@H](N)c3ccc(O)cc3)C(=O)N2[C@H]1C(=O)O` [AMX, Amoxicillin], the MIC in data set [1] (setting [12]) came to 32 µg/mL; in [1] (setting [13]), 16 µg/mL; in data set [1] (Staphylococcus aureus, 7314), 512 µg/mL (≈ 1400 µM); in [2] (setting [14]), 8 µg/mL; in data set [2] (setting [15]), 8 µg/mL; in data set [2] (Escherichia coli, 2101123), 256 µg/mL (≈ 701 µM). Moreover, the MIC in data set [4] (setting [16]) came out at 32 µg/mL; in data set [4] (setting [17]), 16 µg/mL; in data set [4] (Pseudomonas aeruginosa, 6817) it was 512 µg/mL (≈ 1400 µM); in data set [7] (setting [18]), 32 µg/mL; in [7] (setting [19]), 16 µg/mL; in [7] (Escherichia coli, 6881), 128 µg/mL (≈ 350 µM). The MIC in [8] (setting [20]) was 32 µg/mL; in data set [8] (setting [21]), 32 µg/mL; in data set [8] (setting [22]), 512 µg/mL (≈ 1400 µM); in [9] (setting [23]), 16 µg/mL; in data set [9] (setting [24]), 16 µg/mL; in data set [9] (Escherichia coli, 1812446) it was 256 µg/mL (≈ 701 µM). For the same compound, the MIC in [10] (setting [25]) turned out to be 8 µg/mL; in data set [10] (setting [26]) it was 8 µg/mL; in [10] (Bacillus cereus, 6591), 256 µg/mL (≈ 701 µM); in [11] (Escherichia coli) it was 128 µg/mL (≈ 350 µM).

As for `CO/N=C(\C(=O)N[C@@H]1C(=O)N2C(C(=O)O)=C(COC(C)=O)CS[C@H]12)c1csc(N)n1` [CTX, Cefotaxime], the minimum inhibitory concentration (MIC) in data set [1] (setting [12]) stood at 8 µg/mL; in data set [1] (setting [13]), 8 µg/mL; in data set [1] (Staphylococcus aureus, 7314), 128 µg/mL (≈ 281 µM); in [2] (setting [14]) it was 8 µg/mL; in data set [2] (setting [15]) it was 8 µg/mL; in [2] (Escherichia coli, 2101123), 128 µg/mL (≈ 281 µM). Also, the MIC in data set [4] (setting [16]) was 8 µg/mL; in [4] (setting [17]), 8 µg/mL; in [4] (Pseudomonas aeruginosa, 6817), 64 µg/mL (≈ 141 µM); in data set [7] (setting [18]) it was 8 µg/mL; in data set [7] (setting [19]), 8 µg/mL; in data set [7] (Escherichia coli, 6881), 64 µg/mL (≈ 141 µM). The MIC in data set [8] (setting [20]) came out at 8 µg/mL; in data set [8] (setting [21]), 8 µg/mL; in [8] (setting [22]), 128 µg/mL (≈ 281 µM); in data set [9] (setting [23]) it was 16 µg/mL; in data set [9] (setting [24]), 16 µg/mL; in data set [9] (Escherichia coli, 1812446) it was 256 µg/mL (≈ 562 µM). Further, the MIC in data set [10] (setting [25]) came to 8 µg/mL; in data set [10] (setting [26]), 8 µg/mL; in data set [10] (Bacillus cereus, 6591), 64 µg/mL (≈ 141 µM); in [11] (setting [27]), 4 µg/mL; in data set [11] (setting [28]), 4 µg/mL; in [11] (Escherichia coli), 32 µg/mL (≈ 70.3 µM). Also, the “CFU, antibiotic alone” value in [5] (cefotaxime 35 mg.kg^−1 i.p.) is recorded as “efficient reduction in CFU”.

Consider `CNC(C)C1CCC(N)C(OC2C(N)CC(N)C(OC3OCC(C)(O)C(NC)C3O)C2O)O1` (centres unmarked) [GEN, Gentamicin], for which the MIC in data set [1] (setting [12]) was 8 µg/mL; in [1] (setting [13]), 8 µg/mL; in data set [1] (Staphylococcus aureus, 7314), 64 µg/mL (≈ 134 µM); in [2] (setting [14]), 128 µg/mL; in data set [2] (setting [15]), 128 µg/mL; in data set [2] (Escherichia coli, 2101123), 256 µg/mL (≈ 536 µM). Further, the MIC in [4] (setting [16]) amounted to 8 µg/mL; in data set [4] (setting [17]) it was 8 µg/mL; in data set [4] (Pseudomonas aeruginosa, 6817), 32 µg/mL (≈ 67 µM); in [7] (setting [18]), 4 µg/mL; in [7] (setting [19]) it was 4 µg/mL; in data set [7] (Escherichia coli, 6881) it was 32 µg/mL (≈ 67 µM). Also, the MIC in data set [8] (setting [20]) was 8 µg/mL; in data set [8] (setting [21]), 8 µg/mL; in data set [8] (setting [22]) it was 64 µg/mL (≈ 134 µM); in data set [9] (setting [23]) it was 128 µg/mL; in data set [9] (setting [24]), 128 µg/mL; in data set [9] (Escherichia coli, 1812446), 512 µg/mL (≈ 1070 µM). The minimum inhibitory concentration (MIC) in data set [10] (setting [25]) is 4 µg/mL; in data set [10] (setting [26]), 4 µg/mL; in data set [10] (Bacillus cereus, 6591), 32 µg/mL (≈ 67 µM); in data set [11] (setting [27]), 4 µg/mL; in data set [11] (setting [28]), 4 µg/mL; in [11] (Escherichia coli) it was 32 µg/mL (≈ 67 µM). Further, the “CFU, antibiotic alone” value in data set [3] (gentamicin 10 mg.kg^−1 i.p.) is “efficient CFU decline”. The “cytotoxic activity” value in [6] is 150 µg/mL.

Turning to `CC1(C)S[C@@H]2[C@H](NC(=O)Cc3ccccc3)C(=O)N2[C@H]1C(=O)O` [Penicillin G], the “cytotoxic activity” value in data set [6] was 150 µg/mL.

Regarding Mastoparan-L, the “cytotoxic activity” value in [6] turned out to be 10 µg/mL.
